Source: ChEMBL document CHEMBL1212900, “Falcipain inhibitors: optimization studies of the 2-pyrimidinecarbonitrile lead series” (J Med Chem, 2010)

system: Plasmodium falciparum; test: Antiplasmodial activity against Plasmodium falciparum W2 after 48 hrs; assay type: functional, organism-based; settings: W2, 48 h
Summary of the method: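 W2 P. falciparum grown in human erythrocytes, 2% hematocrit, RPMI with 10% human serum or 0.5% AlbuMAX II; sorbitol-synchronized. Serial dilutions from DMSO stocks added at ring stage for 48 h, medium and drug renewed at 24 h. Cells fixed in 1% formaldehyde, stained with YOYO-1, parasitemia counted by flow cytometry; IC50 from percent parasitemia versus untreated controls.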

Row | Structure (SMILES) | IC50
1 | CN1CCN(Cc2ccc(C(=O)NN(CC3CCC3)c3nc(C#N)ncc3Br)cc2)CC1 | 0.438 µM
2 | CN1CCN(Cc2ccc(C(=O)NN(CC3CCCC3)c3nc(C#N)ncc3Br)cc2)CC1 | 0.033 µM
3 | CN1CCN(Cc2ccc(C(=O)NN(CC3CCCCC3)c3nc(C#N)ncc3Br)cc2)CC1 | 0.263 µM
4 | CN1CCN(Cc2ccc(C(=O)NN(CC3(C)CCCCC3)c3nc(C#N)ncc3Br)cc2)CC1 | 1.49 µM
5 | CN1CCN(Cc2ccc(C(=O)NN(CCC3CCCC3)c3nc(C#N)ncc3Br)cc2)CC1 | 0.177 µM
6 | CC(C)CN(NC(=O)c1ccc(CN2CCN(C)CC2)cc1)c1nc(C#N)ncc1Br | 0.015 µM
7 | CN1CCN(Cc2ccc(C(=O)NN(CC(C)(C)C)c3nc(C#N)ncc3Br)cc2)CC1 | 0.409 µM
8 | CC(C)CCN(NC(=O)c1ccc(CN2CCN(C)CC2)cc1)c1nc(C#N)ncc1Br | 0.262 µM
9 | CN1CCN(Cc2ccc(C(=O)NN(CCC(C)(C)C)c3nc(C#N)ncc3Br)cc2)CC1 | 1.5 µM
10 | CCC(CC)CN(NC(=O)c1ccc(CN2CCN(C)CC2)cc1)c1nc(C#N)ncc1Br | 0.194 µM
11 | CCCC(CCC)CN(NC(=O)c1ccc(CN2CCN(C)CC2)cc1)c1nc(C#N)ncc1Br | 1.2 µM
12 | CCCCC(CCCC)CN(NC(=O)c1ccc(CN2CCN(C)CC2)cc1)c1nc(C#N)ncc1Br | 0.566 µM
13 | CCC(C)CN(NC(=O)c1ccc(CN2CCN(C)CC2)cc1)c1nc(C#N)ncc1Br (centres undefined) | 0.024 µM
14 | CCCC(C)CN(NC(=O)c1ccc(CN2CCN(C)CC2)cc1)c1nc(C#N)ncc1Br (centres undefined) | 0.272 µM
15 | CC(C)N(NC(=O)c1ccc(CN2CCN(C)CC2)cc1)c1nc(C#N)ncc1Br | 0.401 µM
16 | CCC(CC)N(NC(=O)c1ccc(CN2CCN(C)CC2)cc1)c1nc(C#N)ncc1Br | 1.61 µM
17 | CN1CCN(Cc2ccc(C(=O)NN(CC3CC3)c3nc(C#N)ncc3Br)cc2)CC1 | 1.08 µM

system: not listed separately; test: Inhibition of Plasmodium falciparum falcipain-3 expressed in Escherichia coli; settings: not given
Summary of the method: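 Refolded recombinant enzyme from E. coli, 2 nM, in 100 mM sodium acetate pH 5.5 with 500 μM CHAPS and 10 mM DTT, DMSO up to 1%. H-D-Val-Leu-Arg-AFC at 150 μM final. Reaction started by enzyme addition; fluorescence monitored 1 h at room temperature. IC50 derived from percent activity plotted against inhibitor concentration.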

Row | Structure (SMILES) | IC50
18 | CC(C)CN(NC(=O)c1ccc(-c2ccccc2)nc1)c1nc(C#N)ncc1Br | 0.104 µM
19 | CN1CCN(Cc2ccc(C(=O)NN(CC3CCC3)c3nc(C#N)ncc3Br)cc2)CC1 | 0.111 µM
20 | CN1CCN(Cc2ccc(C(=O)NN(CC3CCCC3)c3nc(C#N)ncc3Br)cc2)CC1 | 0.006 µM
21 | CN1CCN(Cc2ccc(C(=O)NN(CC3CCCCC3)c3nc(C#N)ncc3Br)cc2)CC1 | 0.016 µM
22 | CN1CCN(Cc2ccc(C(=O)NN(CC3(C)CCCCC3)c3nc(C#N)ncc3Br)cc2)CC1 | 0.017 µM
23 | CC(C)CN(NC(=O)c1ccc(-c2ccc(Cl)cc2)o1)c1nc(C#N)ncc1Br | 0.351 µM
24 | CC(C)CN(NC(=O)c1ccc(-c2cccc(C(F)(F)F)c2)o1)c1nc(C#N)ncc1Br | 0.097 µM
25 | Cc1oc(-c2ccccc2)cc1C(=O)NN(CC(C)C)c1nc(C#N)ncc1Br | 0.837 µM
26 | CC(C)CN(NC(=O)c1ccc(-c2ccccc2)s1)c1nc(C#N)ncc1Br | 0.549 µM
27 | CC(C)CN(NC(=O)c1cc(-c2ccccc2)cs1)c1nc(C#N)ncc1Br | 0.374 µM
28 | CN1CCN(Cc2ccc(C(=O)NN(CCC3CCCC3)c3nc(C#N)ncc3Br)cc2)CC1 | 0.045 µM
29 | CC(C)CN(NC(=O)c1ncoc1-c1ccccc1)c1nc(C#N)ncc1Br | 0.094 µM
30 | CC(C)CN(NC(=O)c1csc(-c2ccccc2)n1)c1nc(C#N)ncc1Cl | 0.054 µM
31 | CC(C)CN(NC(=O)c1csc(-c2ccccc2)n1)c1nc(C#N)ncc1Br | 0.13 µM
32 | Cc1nc(-c2ccc3c(c2)CCO3)sc1C(=O)NN(CC(C)C)c1nc(C#N)ncc1Cl | 0.95 µM
33 | CC(C)CN(NC(=O)c1cnc(-c2ccc3c(c2)CCO3)s1)c1nc(C#N)ncc1Cl | 0.198 µM
34 | CC(C)CN(NC(=O)c1c[nH]c(-c2ccccc2)n1)c1nc(C#N)ncc1Br | 0.146 µM
35 | CC(C)CN(NC(=O)c1cc(-c2ccccc2)no1)c1nc(C#N)ncc1Cl | 0.12 µM

Row | Structure (SMILES) | IC50
36 | CC(C)CN(NC(=O)c1cc(-c2ccccc2)no1)c1nc(C#N)ncc1Br | 0.359 µM
37 | Cc1nn(-c2ccccc2)nc1C(=O)NN(CC(C)C)c1nc(C#N)ncc1Br | 1.1 µM
38 | COc1ccc(CC(=O)NN(CC(C)C)c2nc(C#N)ncc2Br)cc1 | 0.006 µM
39 | COc1ccc(CC(=O)NN(CC(C)C)c2nc(C#N)ncc2Cl)cc1 | 0.005 µM
40 | CC(C)CN(NC(=O)Cc1ccc(F)cc1)c1nc(C#N)ncc1Br | 0.004 µM
41 | CC(C)CN(NC(=O)Cc1c(F)cccc1F)c1nc(C#N)ncc1Br | 0.008 µM
42 | CC(C)CN(NC(=O)c1ccc(CN2CCN(C)CC2)cc1)c1nc(C#N)ncc1Br | 0.055 µM
43 | CN1CCN(Cc2ccc(C(=O)NN(CC(C)(C)C)c3nc(C#N)ncc3Br)cc2)CC1 | 0.158 µM
44 | CC(C)CCN(NC(=O)c1ccc(CN2CCN(C)CC2)cc1)c1nc(C#N)ncc1Br | 0.068 µM
45 | CN1CCN(Cc2ccc(C(=O)NN(CCC(C)(C)C)c3nc(C#N)ncc3Br)cc2)CC1 | 0.039 µM
46 | CCC(CC)CN(NC(=O)c1ccc(CN2CCN(C)CC2)cc1)c1nc(C#N)ncc1Br | 0.044 µM
47 | CCCC(CCC)CN(NC(=O)c1ccc(CN2CCN(C)CC2)cc1)c1nc(C#N)ncc1Br | 0.802 µM
48 | CCCCC(CCCC)CN(NC(=O)c1ccc(CN2CCN(C)CC2)cc1)c1nc(C#N)ncc1Br | 0.656 µM
49 | CCC(C)CN(NC(=O)c1ccc(CN2CCN(C)CC2)cc1)c1nc(C#N)ncc1Br (centres undefined) | 0.035 µM
50 | CCCC(C)CN(NC(=O)c1ccc(CN2CCN(C)CC2)cc1)c1nc(C#N)ncc1Br (centres undefined) | 0.052 µM
51 | CC(C)N(NC(=O)c1ccc(CN2CCN(C)CC2)cc1)c1nc(C#N)ncc1Br | 1.37 µM
52 | CCC(CC)N(NC(=O)c1ccc(CN2CCN(C)CC2)cc1)c1nc(C#N)ncc1Br | 2.04 µM
53 | CN1CCN(Cc2ccc(C(=O)NN(CC3CC3)c3nc(C#N)ncc3Br)cc2)CC1 | 0.33 µM

system: not listed separately; test: Inhibition of Plasmodium falciparum falcipain-2 expressed in Escherichia coli; settings: not given
Summary of the method: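 Recombinant E. coli-expressed, refolded enzyme at 0.25 nM in 100 mM sodium acetate pH 5.5, 500 μM CHAPS, 10 mM DTT, DMSO ≤1%. Substrate H-D-Val-Leu-Arg-AFC at 30 μM final. Inhibitor dilutions mixed with substrate, enzyme added last; fluorescence followed 1 h at room temperature. IC50 from percent activity versus concentration.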

Row | Structure (SMILES) | IC50
54 | CC(C)CN(NC(=O)c1ccc(-c2ccccc2)nc1)c1nc(C#N)ncc1Br | 0.003 µM
55 | CN1CCN(Cc2ccc(C(=O)NN(CC3CCC3)c3nc(C#N)ncc3Br)cc2)CC1 | 0.003 µM
56 | CN1CCN(Cc2ccc(C(=O)NN(CC3CCCC3)c3nc(C#N)ncc3Br)cc2)CC1 | 0.0005 µM
57 | CN1CCN(Cc2ccc(C(=O)NN(CC3CCCCC3)c3nc(C#N)ncc3Br)cc2)CC1 | 0.002 µM
58 | CN1CCN(Cc2ccc(C(=O)NN(CC3(C)CCCCC3)c3nc(C#N)ncc3Br)cc2)CC1 | 0.005 µM
59 | CC(C)CN(NC(=O)c1ccc(-c2ccc(Cl)cc2)o1)c1nc(C#N)ncc1Br | 0.02 µM
60 | CC(C)CN(NC(=O)c1ccc(-c2cccc(C(F)(F)F)c2)o1)c1nc(C#N)ncc1Br | 0.005 µM
61 | Cc1oc(-c2ccccc2)cc1C(=O)NN(CC(C)C)c1nc(C#N)ncc1Br | 0.025 µM
62 | CC(C)CN(NC(=O)c1ccc(-c2ccccc2)s1)c1nc(C#N)ncc1Br | 0.006 µM
63 | CC(C)CN(NC(=O)c1cc(-c2ccccc2)cs1)c1nc(C#N)ncc1Br | 0.003 µM
64 | CN1CCN(Cc2ccc(C(=O)NN(CCC3CCCC3)c3nc(C#N)ncc3Br)cc2)CC1 | 0.004 µM
65 | CC(C)CN(NC(=O)c1ncoc1-c1ccccc1)c1nc(C#N)ncc1Br | 0.014 µM
66 | CC(C)CN(NC(=O)c1csc(-c2ccccc2)n1)c1nc(C#N)ncc1Cl | 0.0015 µM
67 | CC(C)CN(NC(=O)c1csc(-c2ccccc2)n1)c1nc(C#N)ncc1Br | 0.003 µM
68 | Cc1nc(-c2ccc3c(c2)CCO3)sc1C(=O)NN(CC(C)C)c1nc(C#N)ncc1Cl | 0.003 µM
69 | CC(C)CN(NC(=O)c1cnc(-c2ccc3c(c2)CCO3)s1)c1nc(C#N)ncc1Cl | 0.002 µM
70 | CC(C)CN(NC(=O)c1c[nH]c(-c2ccccc2)n1)c1nc(C#N)ncc1Br | 0.004 µM
71 | CC(C)CN(NC(=O)c1cc(-c2ccccc2)no1)c1nc(C#N)ncc1Cl | 0.002 µM

Row | Structure (SMILES) | IC50
72 | CC(C)CN(NC(=O)c1cc(-c2ccccc2)no1)c1nc(C#N)ncc1Br | 0.01 µM
73 | Cc1nn(-c2ccccc2)nc1C(=O)NN(CC(C)C)c1nc(C#N)ncc1Br | 0.676 µM
74 | COc1ccc(CC(=O)NN(CC(C)C)c2nc(C#N)ncc2Br)cc1 | 0.0015 µM
75 | COc1ccc(CC(=O)NN(CC(C)C)c2nc(C#N)ncc2Cl)cc1 | 0.001 µM
76 | CC(C)CN(NC(=O)Cc1ccc(F)cc1)c1nc(C#N)ncc1Br | 0.003 µM
77 | CC(C)CN(NC(=O)Cc1c(F)cccc1F)c1nc(C#N)ncc1Br | 0.0005 µM
78 | CC(C)CN(NC(=O)c1ccc(CN2CCN(C)CC2)cc1)c1nc(C#N)ncc1Br | 0.0004 µM
79 | CN1CCN(Cc2ccc(C(=O)NN(CC(C)(C)C)c3nc(C#N)ncc3Br)cc2)CC1 | 0.019 µM
80 | CC(C)CCN(NC(=O)c1ccc(CN2CCN(C)CC2)cc1)c1nc(C#N)ncc1Br | 0.004 µM
81 | CN1CCN(Cc2ccc(C(=O)NN(CCC(C)(C)C)c3nc(C#N)ncc3Br)cc2)CC1 | 0.003 µM
82 | CCC(CC)CN(NC(=O)c1ccc(CN2CCN(C)CC2)cc1)c1nc(C#N)ncc1Br | 0.002 µM
83 | CCCC(CCC)CN(NC(=O)c1ccc(CN2CCN(C)CC2)cc1)c1nc(C#N)ncc1Br | 0.081 µM
84 | CCCCC(CCCC)CN(NC(=O)c1ccc(CN2CCN(C)CC2)cc1)c1nc(C#N)ncc1Br | 0.293 µM
85 | CCC(C)CN(NC(=O)c1ccc(CN2CCN(C)CC2)cc1)c1nc(C#N)ncc1Br (centres undefined) | 0.0009 µM
86 | CCCC(C)CN(NC(=O)c1ccc(CN2CCN(C)CC2)cc1)c1nc(C#N)ncc1Br (centres undefined) | 0.002 µM
87 | CC(C)N(NC(=O)c1ccc(CN2CCN(C)CC2)cc1)c1nc(C#N)ncc1Br | 0.029 µM
88 | CCC(CC)N(NC(=O)c1ccc(CN2CCN(C)CC2)cc1)c1nc(C#N)ncc1Br | 0.187 µM
89 | CN1CCN(Cc2ccc(C(=O)NN(CC3CC3)c3nc(C#N)ncc3Br)cc2)CC1 | 0.005 µM
